Test results: ChEMBL document CHEMBL2086340, “Synthesis and biological evaluation of 2-benzylamino-4(5)-(6-methylpyridin-2-yl)-5(4)-([1,2,4]triazolo[1,5-a]-pyridin-6-yl)thiazoles as transforming growth factor-β type 1 receptor kinase inhibitors” (Eur J Med Chem, 2012)
pIC50: −log10 of the molar value.

Legend:
Homo sapiens = organism: Homo sapiens; assay: Selectivity index, ratio of IC50 for human recombinant p38alpha to IC50 for human recombinant ALK5
Method in brief: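 Index is IC50(p38α)/IC50(ALK5), each from a radioisotopic ³³P protein kinase assay run by a contract lab. The p38α was untagged human recombinant protein expressed in E. coli and purified on Ni–NTH–agarose, with ATF2 as substrate. The ALK5 kinase domain was human recombinant GST-fusion protein from baculovirus-infected Sf9 cells, with casein as substrate.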

TGF-beta receptor type-1 = target: T1, TGF-beta receptor type-1 (Homo sapiens, UniProt P36897); assay: Inhibition of human recombinant GST-fused ALK5 expressed in Sf9 cells using casein as a substrate by radioisotopic protein kinase assay
T1 sequence (P36897 whole entry): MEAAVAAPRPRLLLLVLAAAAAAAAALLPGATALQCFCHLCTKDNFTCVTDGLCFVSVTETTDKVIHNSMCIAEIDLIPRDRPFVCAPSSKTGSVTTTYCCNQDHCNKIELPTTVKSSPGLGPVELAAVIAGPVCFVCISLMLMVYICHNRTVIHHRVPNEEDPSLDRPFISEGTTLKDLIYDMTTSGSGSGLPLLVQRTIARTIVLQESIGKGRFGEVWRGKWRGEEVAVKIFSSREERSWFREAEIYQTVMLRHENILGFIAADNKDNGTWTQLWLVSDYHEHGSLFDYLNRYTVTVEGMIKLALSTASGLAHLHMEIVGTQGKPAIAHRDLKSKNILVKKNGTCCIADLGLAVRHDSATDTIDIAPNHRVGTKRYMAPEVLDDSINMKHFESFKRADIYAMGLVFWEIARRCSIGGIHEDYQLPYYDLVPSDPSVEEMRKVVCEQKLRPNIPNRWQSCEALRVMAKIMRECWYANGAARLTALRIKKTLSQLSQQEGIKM

[1] = target: Mitogen-activated protein kinase 14 (Homo sapiens, UniProt Q16539); assay: Inhibition of human recombinant p38alpha expressed in Escherichia coli using ATF2 as a substrate by radioisotopic protein kinase assay
Sequence of Mitogen-activated protein kinase 14 (Q16539 whole entry): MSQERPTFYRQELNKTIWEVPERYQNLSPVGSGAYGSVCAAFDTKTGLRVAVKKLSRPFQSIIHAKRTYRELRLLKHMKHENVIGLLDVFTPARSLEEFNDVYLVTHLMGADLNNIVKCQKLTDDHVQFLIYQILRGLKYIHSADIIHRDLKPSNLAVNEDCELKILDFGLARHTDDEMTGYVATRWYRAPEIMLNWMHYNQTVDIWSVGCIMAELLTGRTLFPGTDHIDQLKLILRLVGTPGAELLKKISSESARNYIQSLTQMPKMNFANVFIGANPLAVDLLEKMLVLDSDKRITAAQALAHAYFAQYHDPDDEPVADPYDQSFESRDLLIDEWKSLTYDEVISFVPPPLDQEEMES

Row | SMILES | Ratio IC50 (Homo sapiens) | pIC50 (TGF-beta receptor type-1) | pIC50 [1]
1 | Cc1cc(C)cc(CNc2nc(-c3cccc(C)n3)c(-c3ccc4ncnn4c3)s2)c1 | > 455 | 7.66 | < 5.00
2 | Cc1cccc(-c2nc(NCc3ccccc3OC(F)(F)F)sc2-c2ccc3ncnn3c2)n1 | > 279 | 7.44 | < 5.00
3 | Cc1cccc(-c2nc(NCc3cccc(C#N)c3)sc2-c2ccc3ncnn3c2)n1 | 408 | 8.03 | 5.42
4 | Cc1cccc(-c2nc(NCc3ccc(F)c(F)c3)sc2-c2ccc3ncnn3c2)n1 | 482 | 8.13 | 5.45
5 | Cc1cccc(-c2[nH]c(Cc3cccc(C(N)=O)c3)nc2-c2ccc3nccnc3c2)n1 | 28 | – | –
6 | Cc1cccc(-c2nc(NCc3cccc(OC(F)(F)F)c3)sc2-c2ccc3ncnn3c2)n1 | 383 | 7.71 | 5.13
7 | Cc1ccc(CNc2nc(-c3cccc(C)n3)c(-c3ccc4ncnn4c3)s2)cc1 | > 1140 | 8.06 | < 5.00
8 | Cc1cccc(-c2sc(NCc3cccc(C(N)=O)c3)nc2-c2ccc3ncnn3c2)n1 | > 833 | 7.92 | < 5.00
9 | COc1ccc(CNc2nc(-c3cccc(C)n3)c(-c3ccc4ncnn4c3)s2)cc1OC | > 210 | 7.32 | < 5.00
10 | Cc1cccc(-c2sc(NCc3ccccc3F)nc2-c2ccc3ncnn3c2)n1 | > 472 | 7.67 | < 5.00
11 | COc1ccc(CNc2nc(-c3cccc(C)n3)c(-c3ccc4ncnn4c3)s2)cc1 | > 412 | 7.61 | < 5.00
12 | Cc1cccc(-c2nc(NCc3cc(F)cc(F)c3)sc2-c2ccc3ncnn3c2)n1 | 428 | 8.05 | 5.42
13 | COc1cc(CNc2nc(-c3cccc(C)n3)c(-c3ccc4ncnn4c3)s2)cc(OC)c1 | 484 | 7.78 | 5.10
14 | Cc1cccc(-c2nc(NCc3ccc(F)cc3)sc2-c2ccc3ncnn3c2)n1 | 1070 | 8.06 | 5.04
15 | Cc1cccc(-c2nc(NCc3cccc(C(N)=O)c3)sc2-c2ccc3ncnn3c2)n1 | 455 | 7.87 | 5.21
16 | Cc1cccc(-c2nc(NCc3ccc(C(N)=O)cc3)sc2-c2ccc3ncnn3c2)n1 | > 389 | 7.59 | < 5.00
17 | Cc1cccc(-c2nc(NCc3ccc(OC(F)(F)F)cc3)sc2-c2ccc3ncnn3c2)n1 | > 164 | 7.22 | < 5.00
18 | Cc1cccc(-c2sc(NCc3ccccc3)nc2-c2ccc3ncnn3c2)n1 | 360 | 7.61 | 5.05
19 | Cc1cccc(-c2nc(NCc3ccc(C#N)cc3)sc2-c2ccc3ncnn3c2)n1 | > 325 | 7.51 | < 5.00
20 | Cc1cccc(-c2sc(NCc3cccc(C#N)c3)nc2-c2ccc3ncnn3c2)n1 | > 398 | 7.60 | < 5.00
21 | COc1cccc(CNc2nc(-c3cccc(C)n3)c(-c3ccc4ncnn4c3)s2)c1 | > 877 | 7.94 | < 5.00

Next, values leading:

Row | Ratio IC50 (Homo sapiens) | pIC50 (TGF-beta receptor type-1) | pIC50 [1] | SMILES
22 | > 962 | 7.98 | < 5.00 | Cc1cccc(-c2nc(NCc3ccccc3F)sc2-c2ccc3ncnn3c2)n1
23 | 504 | 8.15 | 5.45 | Cc1cccc(-c2nc(NCc3cccc(F)c3)sc2-c2ccc3ncnn3c2)n1
24 | > 592 | 7.77 | < 5.00 | Cc1cccc(-c2nc(NCc3ccccc3C)sc2-c2ccc3ncnn3c2)n1
25 | 322 | 7.99 | 5.48 | Cc1cccc(-c2nc(NCc3cccc(Cl)c3)sc2-c2ccc3ncnn3c2)n1
26 | > 633 | 7.80 | < 5.00 | Cc1cccc(-c2nc(NCc3ccc(Cl)cc3)sc2-c2ccc3ncnn3c2)n1
27 | 245 | 7.53 | 5.14 | Cc1cccc(-c2nc(NCc3cccc(F)c3F)sc2-c2ccc3ncnn3c2)n1
28 | 378 | 7.81 | 5.23 | Cc1cccc(-c2nc(NCc3ccccc3Cl)sc2-c2ccc3ncnn3c2)n1
29 | > 452 | 7.66 | < 5.00 | Cc1cccc(-c2nc(NCc3cccc(C)c3C)sc2-c2ccc3ncnn3c2)n1
30 | > 457 | 7.66 | < 5.00 | Cc1cccc(-c2nc(NCc3ccc(Cl)c(Cl)c3)sc2-c2ccc3ncnn3c2)n1
31 | 489 | 7.95 | 5.26 | Cc1cccc(-c2nc(NCc3ccccc3)sc2-c2ccc3ncnn3c2)n1
32 | > 230 | 7.36 | < 5.00 | COc1cccc(CNc2nc(-c3cccc(C)n3)c(-c3ccc4ncnn4c3)s2)c1OC
33 | > 662 | 7.82 | < 5.00 | Cc1cccc(-c2nc(NCc3cc(Cl)cc(Cl)c3)sc2-c2ccc3ncnn3c2)n1
34 | > 292 | 7.46 | < 5.00 | Cc1cccc(-c2nc(NCc3cccc(Cl)c3Cl)sc2-c2ccc3ncnn3c2)n1
35 | 479 | 7.95 | 5.27 | Cc1cccc(CNc2nc(-c3cccc(C)n3)c(-c3ccc4ncnn4c3)s2)c1
